Laboratory results: ChEMBL document CHEMBL1149289, “Synthesis and antibacterial activity of new poly-S-lysine-porphyrin conjugates” (J Med Chem, 2004)

Key:
Staphylococcus aureus [1] = test: Drug uptake per mg of protein in methicillin-resistant Staphylococcus aureus 110 at 5 uM after 10 mins; format: ADME, organism-based; conditions: in vivo
Procedure, shortened: (§1)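 Bacterial suspensions (10^8 to 10^9 cells/mL in PBS) were incubated with porphyrin for 10 min in the dark at room temperature, then centrifuged. The pellet was digested in 2% aqueous SDS. Porphyrin was quantified by spectrofluorimetry and cell protein by modified Lowry assay (BSA standard). Uptake is given as nmol per mg cell protein.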

Staphylococcus aureus [2] = test: Drug uptake per mg of protein in Staphylococcus aureus ATCC 25923 at 5 uM after 10 mins; format: ADME, organism-based; conditions: in vivo; procedure, shortened: as §1
Staphylococcus aureus [3] = test: Logarithmic survival of methicillin-resistant Staphylococcus aureus 110 at 0.25 uM after 10 mins and irradiated with white light at the fluence rate of 50 mW/cm2 for 30 mins relative to control; format: functional; conditions: light or radiation study
Procedure, shortened: (§2)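 MRSA 110 grown aerobically at 37 °C on BHA. Stationary-phase cells were taken into BHI, washed twice in PBS and diluted to OD650 ~0.7 (10^8 to 10^9 cells/mL). Suspensions were held with photosensitizer for 10 min in the dark at room temperature, then given white light for 30 min. Cells were serially diluted, plated on BHA and counted after 16–20 h at 37 °C. Survival = cfu ÷ cfu of photosensitizer-free controls.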

Staphylococcus aureus [4] = test: Drug uptake per mg of protein in methicillin-resistant Staphylococcus aureus 110 at 2.5 uM after 10 mins; format: ADME, organism-based; conditions: in vivo; procedure, shortened: as §1
[5] = Photostability after irradiation with white light at the fluence rate of 50 mW/cm2 for 30 mins; format: ADME; conditions: read-out: Stability
Staphylococcus aureus [6] = test: Logarithmic survival of Staphylococcus aureus ATCC 25923 at 5 uM after 10 mins and irradiated with white light at the fluence rate of 50 mW/cm2 for 30 mins relative to control; format: functional; conditions: ATCC 25923, light or radiation study
Procedure, shortened: (§3)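 Strains grown aerobically at 37 °C on brain heart agar; stationary-phase cells washed twice in PBS and adjusted to OD650 ca. 0.7 (10^8 to 10^9 cells/mL). Cells incubated with photosensitizer at various concentrations for 10 min in the dark at room temperature, then irradiated with white light at 50 mW/cm² for 30 min. Survivors counted as cfu on BHA after 16–20 h at 37 °C, expressed relative to no-photosensitizer controls. Dark controls were run without irradiation.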

Staphylococcus aureus [7] = test: Logarithmic survival of Staphylococcus aureus ATCC 25923 at 1 uM after 10 mins and irradiated with white light at the fluence rate of 50 mW/cm2 for 30 mins relative to control; format: functional; conditions: ATCC 25923, light or radiation study; procedure, shortened: as §3
[8] = Photostability after irradiation with white light at the fluence rate of 50 mW/cm2 for 1 min; format: ADME; conditions: read-out: Stability
Staphylococcus aureus [9] = test: Logarithmic survival of methicillin-resistant Staphylococcus aureus 110 at 0.5 uM after 10 mins and irradiated with white light at the fluence rate of 50 mW/cm2 for 30 mins relative to control; format: functional; conditions: light or radiation study; procedure, shortened: as §2
Escherichia coli [10] = test: Drug uptake per mg of protein in Escherichia coli O4 at 10 uM after 10 mins; format: ADME, organism-based; conditions: in vivo; procedure, shortened: as §1
Escherichia coli [11] = test: Logarithmic survival of Escherichia coli O4 at 1 uM after 10 mins and irradiated with white light at the fluence rate of 50 mW/cm2 for 30 mins relative to control; format: functional; conditions: O4, light or radiation study; procedure, shortened: as §3
Escherichia coli [12] = test: Antibacterial activity against Escherichia coli O4 measured as 4 log decrease in survival; format: functional; procedure, shortened: as §3
Staphylococcus aureus [13] = test: Logarithmic survival of methicillin-resistant Staphylococcus aureus 110 at 0.01 uM after 10 mins and irradiated with white light at the fluence rate of 50 mW/cm2 for 30 mins relative to control; format: functional; conditions: light or radiation study; procedure, shortened: as §3
Staphylococcus aureus [14] = test: Drug uptake per mg of protein in Staphylococcus aureus ATCC 25923 at 1 uM after 10 mins; format: ADME, organism-based; conditions: in vivo; procedure, shortened: as §1
Staphylococcus aureus [15] = test: Logarithmic survival of methicillin-resistant Staphylococcus aureus 110 at 0.1 uM after 10 mins and irradiated with white light at the fluence rate of 50 mW/cm2 relative to control; format: functional; conditions: light or radiation study
Staphylococcus aureus [16] = test: Logarithmic survival of Staphylococcus aureus ATCC 25923 at 0.1 uM after 10 mins and irradiated with white light at the fluence rate of 50 mW/cm2 for 20 mins relative to control; format: functional; conditions: ATCC 25923, light or radiation study
Procedure, shortened: (§4)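 S. aureus ATCC 25923 or MRSA 110 (PBS-washed, 10^8 to 10^9 cells/mL) were incubated with 0.1 μM photosensitizer for 10 min in the dark at room temperature. They were then irradiated with white light at 50 mW/cm² for varying times up to 30 min. Survival was read as cfu on BHA and divided by cfu of controls without photosensitizer.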

Staphylococcus aureus [17] = test: Logarithmic survival of methicillin-resistant Staphylococcus aureus 110 at 0.1 uM after 10 mins and irradiated with white light at the fluence rate of 50 mW/cm2 for 30 mins relative to control; format: functional; conditions: light or radiation study; procedure, shortened: as §4
Escherichia coli [18] = test: Logarithmic survival of Escherichia coli O4 at 10 uM after 10 mins and irradiated with white light at the fluence rate of 50 mW/cm2 for 30 mins relative to control; format: functional; conditions: O4, light or radiation study; procedure, shortened: as §3
Staphylococcus aureus [19] = test: Drug uptake per mg of protein in methicillin-resistant Staphylococcus aureus 110 at 1 uM after 10 mins; format: ADME, organism-based; conditions: in vivo; procedure, shortened: as §1
Staphylococcus aureus [20] = test: Drug uptake per mg of protein in Staphylococcus aureus ATCC 25923 at 2.5 uM after 10 mins; format: ADME, organism-based; conditions: in vivo; procedure, shortened: as §1
Escherichia coli [21] = test: Logarithmic survival of Escherichia coli O4 at 0.01 uM after 10 mins and irradiated with white light at the fluence rate of 50 mW/cm2 for 30 mins relative to control; format: functional; conditions: O4, light or radiation study; procedure, shortened: as §3
Staphylococcus aureus [22] = test: Logarithmic survival of methicillin-resistant Staphylococcus aureus 110 at 0.1 uM after 10 mins and irradiated with white light at the fluence rate of 50 mW/cm2 for 20 mins relative to control; format: functional; conditions: light or radiation study; procedure, shortened: as §4
Escherichia coli [23] = test: Logarithmic survival of Escherichia coli O4 at 2.5 uM after 10 mins and irradiated with white light at the fluence rate of 50 mW/cm2 for 30 mins relative to control; format: functional; conditions: O4, light or radiation study; procedure, shortened: as §3
Staphylococcus aureus [24] = test: Logarithmic survival of Staphylococcus aureus ATCC 25923 at 0.1 uM after 10 mins and irradiated with white light at the fluence rate of 50 mW/cm2 for 10 mins relative to control; format: functional; conditions: ATCC 25923, light or radiation study; procedure, shortened: as §4
Staphylococcus aureus [25] = test: Logarithmic survival of methicillin-resistant Staphylococcus aureus 110 at 0.1 uM after 10 mins and irradiated with white light at the fluence rate of 50 mW/cm2 for 10 mins relative to control; format: functional; conditions: light or radiation study; procedure, shortened: as §4
Staphylococcus aureus [26] = test: Logarithmic survival of methicillin-resistant Staphylococcus aureus 110 at 5 uM after 10 mins and irradiated with white light at the fluence rate of 50 mW/cm2 for 30 mins relative to control; format: functional; conditions: light or radiation study; procedure, shortened: as §2
Staphylococcus aureus [27] = test: Logarithmic survival of methicillin-resistant Staphylococcus aureus 110 at 10 uM after 10 mins and irradiated with white light at the fluence rate of 50 mW/cm2 for 30 mins relative to control; format: functional; conditions: light or radiation study; procedure, shortened: as §2
Staphylococcus aureus [28] = test: Logarithmic survival of Staphylococcus aureus ATCC 25923 at 10 uM after 10 mins and irradiated with white light at the fluence rate of 50 mW/cm2 for 30 mins relative to control; format: functional; conditions: ATCC 25923, light or radiation study; procedure, shortened: as §3
[29] = Photostability after irradiation with white light at the fluence rate of 50 mW/cm2 for 10 mins; format: ADME; conditions: read-out: Stability
Staphylococcus aureus [30] = test: Logarithmic survival of methicillin-resistant Staphylococcus aureus 110 at 0.1 uM after 10 mins and irradiated with white light at the fluence rate of 50 mW/cm2 for 1 min relative to control; format: functional; conditions: light or radiation study; procedure, shortened: as §4

Structure (SMILES): C[n+]1ccc(-c2c3nc(c(-c4cc[n+](C)cc4)c4ccc([nH]4)c(-c4cc[n+](C)cc4)c4nc(c(-c5ccc(C(=O)O)cc5)c5ccc2[nH]5)C=C4)C=C3)cc1.[I-].[I-].[I-]
- Drug uptake (Staphylococcus aureus [1]): 11.8 nmol/mg
- Drug uptake (Staphylococcus aureus [2]): 9.97 nmol/mg
- survival at 0.25 µM (Staphylococcus aureus [3]): 1.68%
- Drug uptake (Staphylococcus aureus [4]): 7.69 nmol/mg
- remaining at 0.5 h [5]: 67%
- survival at 5 µM (Staphylococcus aureus [6]): -3.06%
- survival at 1 µM (Staphylococcus aureus [7]): -1.32%
- remaining at 1 min [8]: 93%
- survival at 0.5 µM (Staphylococcus aureus [9]): 1.33%
- Drug uptake (Escherichia coli [10]): 6.88 nmol/mg
- survival at 1 µM (Escherichia coli [11]): 0.68
- Activity (Escherichia coli [12]): 5 µM
- log survival at 0.01 µM (Staphylococcus aureus [13]): 2 log10 %
- Drug uptake (Staphylococcus aureus [14]): 3.71 nmol/mg
- survival at 0.1 µM (Staphylococcus aureus [15]): 1.95
- survival at 0.1 µM (Staphylococcus aureus [16]): -2.12
- survival at 0.1 µM (Staphylococcus aureus [17]): 1.69%
- survival at 10 µM (Escherichia coli [18]): -4.36
- Drug uptake (Staphylococcus aureus [19]): 5.43 nmol/mg
- Drug uptake (Staphylococcus aureus [20]): 7.77 nmol/mg
- survival at 0.01 µM (Escherichia coli [21]): 2
- survival at 0.1 µM (Staphylococcus aureus [22]): 1.79
- survival at 2.5 µM (Escherichia coli [23]): -0.46
- survival at 0.1 µM (Staphylococcus aureus [24]): -0.42
- survival at 0.1 µM (Staphylococcus aureus [25]): 1.7
- survival at 5 µM (Staphylococcus aureus [26]): -2.29
- survival at 10 µM (Staphylococcus aureus [27]): -2.7
- survival at 10 µM (Staphylococcus aureus [28]): -4.36%
- remaining at 10 min [29]: 77%
- survival at 0.1 µM (Staphylococcus aureus [30]): 1.96

Structure (SMILES): O=C(O)c1ccc(-c2c3nc(c(-c4ccncc4)c4ccc([nH]4)c(-c4ccncc4)c4nc(c(-c5ccncc5)c5ccc2[nH]5)C=C4)C=C3)cc1 [PORPHIRIN]
- Drug uptake (Staphylococcus aureus [1]): 143 nmol/mg
- Drug uptake (Staphylococcus aureus [2]): 81.4 nmol/mg
- survival at 0.25 µM (Staphylococcus aureus [3]): -1.39%
- Drug uptake (Staphylococcus aureus [4]): 47 nmol/mg
- remaining at 0.5 h [5]: 85%
- survival at 5 µM (Staphylococcus aureus [6]): -3.73%
- survival at 1 µM (Staphylococcus aureus [7]): -2.7%
- remaining at 1 min [8]: 99%
- survival at 0.5 µM (Staphylococcus aureus [9]): -1.58%
- Drug uptake (Escherichia coli [10]): 163 nmol/mg
- survival at 1 µM (Escherichia coli [11]): 1.72
- Activity (Escherichia coli [12]): 10 µM
- log survival at 0.01 µM (Staphylococcus aureus [13]): 2 log10 %
- Drug uptake (Staphylococcus aureus [14]): 7.7 nmol/mg
- survival at 0.1 µM (Staphylococcus aureus [15]): 1.89
- survival at 0.1 µM (Staphylococcus aureus [16]): -3
- survival at 0.1 µM (Staphylococcus aureus [17]): 0.46%
- survival at 10 µM (Escherichia coli [18]): -4.06
- Drug uptake (Staphylococcus aureus [19]): 15 nmol/mg
- Drug uptake (Staphylococcus aureus [20]): 32.1 nmol/mg
- survival at 0.01 µM (Escherichia coli [21]): 2
- survival at 0.1 µM (Staphylococcus aureus [22]): -0.6
- survival at 2.5 µM (Escherichia coli [23]): 1.65
- survival at 0.1 µM (Staphylococcus aureus [24]): -2.07
- survival at 0.1 µM (Staphylococcus aureus [25]): 0.98
- survival at 5 µM (Staphylococcus aureus [26]): -3.07
- survival at 10 µM (Staphylococcus aureus [27]): -3.35
- survival at 10 µM (Staphylococcus aureus [28]): -4.06%
- remaining at 10 min [29]: 94%
- survival at 0.1 µM (Staphylococcus aureus [30]): 1.83
